ChEMBL document CHEMBL2413016, “Synthesis and in vivo evaluation of [(18)F]2-(4-(4-(2-(2-fluoroethoxy)phenyl)piperazin-1-yl)butyl)-4-methyl-1,2,4-triazine-3,5(2H,4H)-dione ([(18)F]FECUMI-101) as an imaging probe for 5-HT1A receptor agonist in nonhuman primates” (Bioorg Med Chem, 2013)

Legend:
[1] = Metabolic stability of the compound in baboon plasma assessed as unmetabolized parent fraction after 60 mins by HPLC analysis; type: ADME, cell-free; details: papio anubis, read-out: Stability
Method in brief: (§1)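 Radiotracer given as an iv bolus to anesthetized baboons. Arterial blood was drawn at 2, 12, 30, 60, 90, 120, 150 and 180 min and centrifuged at 2000 rpm for 1 min. Plasma was mixed with acetonitrile, vortexed and spun at 14,000 rpm for 4 min. The supernatant was counted, then analysed by reversed-phase HPLC with radioactivity detection. Parent percentage was corrected for background and decay, with a QC standard run at the start and end.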

[2] = system: Nucleic Acid; assay: Ratio of drug level in prefrontal cortex to cerebellum in baboon at 111 +/- 18 MBq, iv after 175 mins by PET analysis; type: ADME, organism-based; details: papio anubis, in vivo
[3] = system: Plasma; assay: Binding to human plasma proteins
[4] = Drug uptake in baboon cerebellum at 111 +/- 18 MBq, iv by PET analysis in presence of WAY100635; type: ADME, organism-based; details: papio anubis, in vivo
Method in brief: (§2)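 Baboon PET run as for baseline: ketamine/isoflurane anesthesia, iv bolus of tracer, 180 min 3-D acquisition, right and left regions averaged. WAY100635 maleate (0.5 mg/kg iv in 12 mL saline) was given at 50–60 min after tracer injection as a chase/blocking challenge.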

[5] = Tmax in baboon amygdala at 111 +/- 18 MBq, iv by PET analysis; type: ADME, organism-based; details: papio anubis, in vivo
Method in brief: (§3)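 Two fasted male baboons were given ketamine (10 mg/kg im) and kept under 1.5–2.0% isoflurane, with core temperature held at 37 °C. Tracer in 10% ethanol/90% saline was given as an iv bolus, and 3-D emission data were acquired for 180 min. Regional time-activity curves came from regions of interest, with right and left regions averaged.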

[6] = system: Nucleic Acid; assay: Ratio of drug level in hippocampus to cerebellum in baboon at 111 +/- 18 MBq, iv after 175 mins by PET analysis; type: ADME, organism-based; details: papio anubis, in vivo
[7] = Tmax in baboon striatum at 111 +/- 18 MBq, iv by PET analysis; type: ADME, organism-based; details: papio anubis, in vivo
Method in brief: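 Baseline PET in two fasted male baboons on an ECAT EXACT HR+ scanner. Animals were immobilized with ketamine (10 mg/kg im), kept on 1.5–2.0% isoflurane via endotracheal tube, held at 37 °C core temperature, and hydrated with 0.9% NaCl. Radiotracer in 10% ethanol/saline was given as an iv bolus. Emission was recorded for 180 min in 3-D mode. Region time-activity curves used right/left averaged ROIs.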

[8] = system: Nucleic Acid; assay: Ratio of drug level in dorsal raphe nucleus to cerebellum in baboon at 111 +/- 18 MBq, iv after 175 mins by PET analysis; type: ADME, organism-based; details: papio anubis, in vivo
[9] = Metabolic stability of the compound in baboon plasma assessed as unmetabolized parent fraction after 180 mins by HPLC analysis; type: ADME, cell-free; details: papio anubis, read-out: Stability; method in brief: as §1
[10] = system: Papio anubis; assay: Drug metabolism in baboon at 111 +/- 18 MBq, iv after 2 to 180 mins; type: ADME, organism-based; details: in vivo; method in brief: as §1
[11] = Metabolic stability of the compound in baboon plasma assessed as unmetabolized parent fraction after 30 mins by HPLC analysis; type: ADME, cell-free; details: papio anubis, read-out: Stability; method in brief: as §1
[12] = Metabolic stability of the compound in baboon plasma assessed as unmetabolized parent fraction after 150 mins by HPLC analysis; type: ADME, cell-free; details: papio anubis, read-out: Stability; method in brief: as §1
[13] = Drug uptake in baboon thalamus at 111 +/- 18 MBq, iv by PET analysis in presence of WAY100635; type: ADME, organism-based; details: papio anubis, in vivo; method in brief: as §2
[14] = Tmax in baboon hippocampus at 111 +/- 18 MBq, iv by PET analysis; type: ADME, organism-based; details: papio anubis, in vivo; method in brief: as §3
[15] = system: Nucleic Acid; assay: Ratio of drug level in anterior cingulate cortex to cerebellum in baboon at 111 +/- 18 MBq, iv after 175 mins by PET analysis; type: ADME, organism-based; details: papio anubis, in vivo
[16] = Tmax in baboon insula cortex at 111 +/- 18 MBq, iv by PET analysis; type: ADME, organism-based; details: papio anubis, in vivo; method in brief: as §3
[17] = Metabolic stability of the compound in baboon plasma assessed as unmetabolized parent fraction after 90 mins by HPLC analysis; type: ADME, cell-free; details: papio anubis, read-out: Stability; method in brief: as §1
[18] = system: Nucleic Acid; assay: Ratio of drug level in insular cortex to cerebellum in baboon at 111 +/- 18 MBq, iv after 175 mins by PET analysis; type: ADME, organism-based; details: papio anubis, in vivo
[19] = Drug uptake in baboon hippocampus at 111 +/- 18 MBq, iv by PET analysis in presence of WAY100635; type: ADME, organism-based; details: papio anubis, in vivo; method in brief: as §2
[20] = Drug uptake in baboon prefrontal cortex at 111 +/- 18 MBq, iv by PET analysis in presence of WAY100635; type: ADME, organism-based; details: papio anubis, in vivo; method in brief: as §2
[21] = Metabolic stability of the compound in baboon plasma assessed as unmetabolized parent fraction after 2 mins by HPLC analysis; type: ADME, cell-free; details: papio anubis, read-out: Stability; method in brief: as §1
[22] = Drug uptake in baboon temporal cortex at 111 +/- 18 MBq, iv by PET analysis in presence of WAY100635; type: ADME, organism-based; details: papio anubis, in vivo; method in brief: as §2
[23] = system: Nucleic Acid; assay: Ratio of drug level in thalamus to cerebellum in baboon at 111 +/- 18 MBq, iv after 175 mins by PET analysis; type: ADME, organism-based; details: papio anubis, in vivo
[24] = Tmax in baboon prefrontal cortex at 111 +/- 18 MBq, iv by PET analysis; type: ADME, organism-based; details: papio anubis, in vivo; method in brief: as §3
[25] = system: Nucleic Acid; assay: Ratio of drug level in temporal cortex to cerebellum in baboon at 111 +/- 18 MBq, iv after 175 mins by PET analysis; type: ADME, organism-based; details: papio anubis, in vivo
[26] = Drug uptake in baboon anterior cingulate at 111 +/- 18 MBq, iv by PET analysis in presence of WAY100635; type: ADME, organism-based; details: papio anubis, in vivo; method in brief: as §2
[27] = Drug uptake in baboon cingulate at 111 +/- 18 MBq, iv by PET analysis in presence of WAY100635; type: ADME, organism-based, Cingulate cortex; details: papio anubis, in vivo; method in brief: as §2
[28] = system: Nucleic Acid; assay: Ratio of drug level in cingulate cortex to cerebellum in baboon at 111 +/- 18 MBq, iv after 175 mins by PET analysis; type: ADME, organism-based; details: papio anubis, in vivo
[29] = Tmax in baboon cingulate cortex at 111 +/- 18 MBq, iv by PET analysis; type: ADME, organism-based; details: papio anubis, in vivo; method in brief: as §3
[30] = system: Nucleic Acid; assay: Ratio of drug level in amygdala to cerebellum in baboon at 111 +/- 18 MBq, iv after 175 mins by PET analysis; type: ADME, organism-based; details: papio anubis, in vivo
[31] = Binding to baboon plasma proteins; details: papio anubis
[32] = Drug uptake in baboon insular cortex at 111 +/- 18 MBq, iv by PET analysis in presence of WAY100635; type: ADME, organism-based; details: papio anubis, in vivo; method in brief: as §2
[33] = Drug uptake in baboon amygdala at 111 +/- 18 MBq, iv by PET analysis in presence of WAY100635; type: ADME, organism-based; details: papio anubis, in vivo; method in brief: as §2
[34] = Drug uptake in baboon caudate at 111 +/- 18 MBq, iv by PET analysis in presence of WAY100635; type: ADME, organism-based; details: papio anubis, in vivo; method in brief: as §2
[35] = Tmax in baboon cerebellum at 111 +/- 18 MBq, iv by PET analysis; type: ADME, organism-based; details: papio anubis, in vivo; method in brief: as §3
[36] = Metabolic stability of the compound in baboon plasma assessed as unmetabolized parent fraction after 120 mins by HPLC analysis; type: ADME, cell-free; details: papio anubis, read-out: Stability; method in brief: as §1
[37] = Metabolic stability of the compound in baboon plasma assessed as unmetabolized parent fraction after 12 mins by HPLC analysis; type: ADME, cell-free; details: papio anubis, read-out: Stability; method in brief: as §1

- remaining at 1 h [1]: 37%
- Ratio [2]: 1.8
- plasma protein binding [3]: 11.5%
- Drug uptake [4]: Active
- Tmax [5]: 3 min
- Ratio [6]: 4
- Tmax [7]: 3 min
- Ratio [8]: 1.75
- remaining at 3 h [9]: 18%
- Drug metabolism [10]: Active
- remaining at 0.5 h [11]: 51%
- remaining at 2.5 h [12]: 21.5%
- Drug uptake [13]: Active
- Tmax [14]: 3 min
- Ratio [15]: 2.5
- Tmax [16]: 3 min
- remaining at 1.5 h [17]: 32.5%
- Ratio [18]: 2.3
- Drug uptake [19]: Active
- Drug uptake [20]: Active
- remaining at 2 min [21]: 98%
- Drug uptake [22]: Active
- Ratio [23]: 2
- Tmax [24]: 3 min
- Ratio [25]: 2
- Drug uptake [26]: Active
- Drug uptake [27]: Active
- Ratio [28]: 1.8
- Tmax [29]: 3 min
- Ratio [30]: 2.4
- plasma protein binding [31]: 35%
- Drug uptake [32]: Active
- Drug uptake [33]: Active
- Drug uptake [34]: Active
- Tmax [35]: 3 min
- remaining at 2 h [36]: 23.5%
- remaining at 0.2 h [37]: 74%
SMILES: Cn1c(=O)cnn(CCCCN2CCN(c3ccccc3OCC[18F])CC2)c1=O
